Screening data: PubChem BioAssay, The Scripps Research Institute Molecular Screening Center
An excerpt weighted towards active compounds, which were near 4.3% of everything screened.
TAAR1 antagonist – human TAAR1 antagonism. Q96RJ0. CHO RD-HGA16 TAAR1, Fluo-8 calcium fluorescence, antagonist. inhibition, % at 3 µM. 360,000 tested, 1.5% active. AID 624466;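 active = inhibition above a per-plate cutoff, the mean inhibition of test compounds on that plate plus 3 SD, cut at about 49% in these data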;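 note: 0% = DMSO plus EC80 beta-PEA response and 100% = DMSO alone without agonist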
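Test system: CHO RD-HGA16 cells bearing hTAAR1 | Reagent: β-PEA, EC80 | Compound dosing: 3 µM, single point | Schedule: Dye loading 75 min at 37 °C, then 30 min room temperature | Signal: Calcium fluorescence with Fluo-8 | Evaluation: Percent inhibition of PEA-evoked calcium signal, max/basal emission ratio | Control set: DMSO-only wells and EC80 β-PEA-stimulated wells | Repeats: Singlicate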
TAAR1 agonist – agonists of human TAAR1; Q96RJ0; CHO RD-HGA16 TAAR1, Fluo-8 calcium fluorescence; vehicle wells 0%, saturating PEA agonist 100%; activation, % at 3 µM; 360,000 tested, 0.99% active;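 active = activation above the mean activation of all test compounds in the run plus 3 SD, cut at about 38% in these data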
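test system = CHO RD-HGA16 cells carrying human TAAR1 plus Gα16 | schedule = 17-24 h seeding, 75 min 37 °C dye, 30 min RT | compound dosing = 3 µM single concentration | control set = DMSO and PEA EC100 | replicates = n 1 | signal = Fluo-8 fluorescence, 5 s baseline then 140 s kinetic read | measure = percent activation vs PEA EC100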
CHO parental Ca – counter-screen: ATP calcium response change in parental CHO cells. parental CHO-K1, ATP-induced calcium, Fluo-8 fluorescence. inhibition, % at 5.6 µM. 330,000 tested, 0.63% active. AID 463079;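 active = inhibition above that plate's mean sample inhibition plus 3 SD, cut at about 26% in these data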;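 note: 0% = ATP-challenged DMSO wells and 100% = DMSO wells without ATP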
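Assay system – parental CHO cells · Reagent – ATP stimulus · Detection – intracellular calcium via Fluo-8 no-wash fluorescent dye · Evaluation – percent inhibition of ATP-evoked calcium rise, normalized to controls · Controls – ATP wells versus no-ATP DMSO wells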
GalR3 antagonist – antagonists of human GalR3 | HEK293 GalR3-CNG cAMP membrane potential fluorescence; galR3 body fused to GalR1 C-terminus | inhibition, % at 3 µM | 360,000 tested, 0.44% active;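 active = inhibition above the screen-wide average plus 3 SD, cut at about 13% in these data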;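 note: forskolin and galanin both at EC90 stimulate the cells; cAMP rise reported by CNG channel membrane potential dye signal; 0% = forskolin plus galanin with DMSO and 100% = forskolin alone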
OX1R antag-1 – blocks the human orexin 1 receptor; O43613; OX1R-expressing cells, FRET antagonist read-out; inhibition, % at 6.6 µM; 330,000 tested, 1.8% active; AID 485270; in the data active = inhibition mostly above about 38%, no sharp cut-off; inactive = mostly below about 40%;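 note: 0% = agonist challenge alone and 100% = reference antagonist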
Target sequence (O43613 whole entry, looked up): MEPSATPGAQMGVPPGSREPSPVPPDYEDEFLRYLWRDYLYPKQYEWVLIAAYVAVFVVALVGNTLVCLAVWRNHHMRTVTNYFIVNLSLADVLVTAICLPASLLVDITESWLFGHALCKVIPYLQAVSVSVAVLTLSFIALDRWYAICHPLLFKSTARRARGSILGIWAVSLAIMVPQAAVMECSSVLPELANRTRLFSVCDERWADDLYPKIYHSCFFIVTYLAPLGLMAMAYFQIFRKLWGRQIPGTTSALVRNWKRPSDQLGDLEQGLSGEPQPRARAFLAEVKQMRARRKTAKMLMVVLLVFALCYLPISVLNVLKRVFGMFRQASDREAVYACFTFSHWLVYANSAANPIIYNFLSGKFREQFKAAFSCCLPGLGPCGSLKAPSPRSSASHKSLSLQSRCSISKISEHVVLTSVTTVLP
OX1R antag-2 – antagonists of human orexin 1 receptor; O43613; CHO/OX1R cells, Fluo-8 calcium fluorescence, orexin A; inhibition, % at 5 µM; 330,000 tested, 0.43% active;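 active = inhibition above its plate's threshold, mean inhibition of all tested compounds on the plate plus 3 SD, cut at about 37% in these data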;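 note: 0% = orexin A challenge wells and 100% = SB-334867-A antagonist wells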
TAAR1 ag conf – confirmation of human TAAR1 agonists; AID 651783; CHO RD-HGA16 TAAR1, Fluo-8 calcium fluorescence; scaled: DMSO 0%, maximal phenethylamine 100%; shares compounds with TAAR1 agonist; 2,400 tested, 82% active; activation, % at 3 µM;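 active = activation above a cutoff set at the run's mean compound activation plus 3 SD, cut at about 39% in these data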
Ga16 ag counter – nonselective agonist in parental cells, TAAR1 agonist counter-screen; 2,400 tested, 50% active; CHO-Ga16 parental, Fluo-8 calcium fluorescence; normalized to maximal ATP response, DMSO zero; activation, % at 3 µM; shares compounds with TAAR1 agonist;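 active = activation above the run cutoff, the mean activation over all tested wells plus 3 SD, cut at about 12% in these data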;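 note: 0% = DMSO wells and 100% = maximal ATP response on the peak over basal ratio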
TAAR1 desensitize – human TAAR1 agonist that also desensitizes the receptor; shares compounds with TAAR1 agonist; CHO RD-HGA16 hTAAR1, Fluo-8 calcium, beta-PEA response inhibition; inhibition, % at 3 µM; 2,400 tested, 46% active;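 active = inhibition above the run cutoff, the mean inhibition of all test compounds plus 3 SD, cut at about 49% in these data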;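 note: beta-PEA stimulus applied at its EC80; loss of beta-PEA calcium signal after compound pretreatment read as receptor desensitization; 0% = DMSO with beta-PEA at EC80 and 100% = DMSO alone without agonist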
Ga16 nonsel ant – counter-screen for TAAR1 agonists: nonselective Ga16 antagonists. CHO-Ga16 ATP-induced calcium, Fluo-8 fluorescence. AID 651952. 2,400 tested, 39% active. inhibition, % at 3 µM. shares compounds with TAAR1 agonist;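 active = inhibition above the plate's mean compound inhibition plus 3 SD, computed per plate, cut at about 22% in these data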;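 note: 0% = EC80 ATP with DMSO and 100% = DMSO wells without ATP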
Numbers without * were called inactive.

COC(=O)[C@]12C[C@H](CC(=O)N3CCSCC3)C(=O)N(Cc3ccccc3)C1=C[C@H](C(C)(C)C)O[C@@H]2C was read as TAAR1 antagonist -30, TAAR1 agonist -2 and GalR3 antagonist -7.
Screening N=C1S/C(=C\c2ccc(-c3cccc(Cl)c3)o2)C(=O)N1c1nccs1 returned TAAR1 antagonist 24, TAAR1 agonist 1, CHO parental Ca 18, GalR3 antagonist 1, OX1R antag-1 2 and OX1R antag-2 18.
For O=C(c1cc(C2CC2)nn1-c1ccccc1)N1CCN(S(=O)(=O)c2cccc(F)c2)CC1 the results were TAAR1 antagonist 19, TAAR1 agonist 0, CHO parental Ca -17, GalR3 antagonist -3, OX1R antag-1 10 and OX1R antag-2 -1.
For Cc1cccc(C(=O)NC(=S)NNC(=O)c2ccc(Cl)cc2)c1 the results were TAAR1 antagonist 104*, TAAR1 agonist 171*, CHO parental Ca 64*, GalR3 antagonist -4, OX1R antag-1 -7, OX1R antag-2 75*, TAAR1 ag conf 159*, Ga16 ag counter 121*, TAAR1 desensitize 107* and Ga16 nonsel ant 93*.
For Cc1ccc(NCC(=O)N/N=C\c2ccc([N+](=O)[O-])o2)cc1 the results were TAAR1 antagonist 1, TAAR1 agonist 2, CHO parental Ca 9, GalR3 antagonist -10, OX1R antag-1 24 and OX1R antag-2 -2.
For O=C(Nc1cccc(-c2cnc3ccccc3n2)c1)c1ccncc1 the results were TAAR1 antagonist 28, TAAR1 agonist 12, CHO parental Ca -10, GalR3 antagonist -5, OX1R antag-1 12 and OX1R antag-2 -20.
`COc1ccc(C(OCC(O)CNC(C)c2ccccc2)c2ccc(OC)cc2)cc1` (configuration not stated) gave TAAR1 antagonist 2, TAAR1 agonist 14, CHO parental Ca -6, GalR3 antagonist -9, OX1R antag-1 1 and OX1R antag-2 -12.
Screening C=CCc1cccc(/C=N/NC(=O)C(C)Nc2ccc(C)cc2)c1O (configuration not stated) returned TAAR1 antagonist 14, TAAR1 agonist 4, CHO parental Ca -15, GalR3 antagonist -4, OX1R antag-1 7 and OX1R antag-2 -11.
`CCOC(=O)c1ccc(NC2=CC(=O)C(=O)c3ccccc32)cc1` gave TAAR1 antagonist -4, TAAR1 agonist 9, CHO parental Ca -12, GalR3 antagonist 1, OX1R antag-1 28 and OX1R antag-2 -30.
`CCCCc1cc(=O)oc2cc(C)cc(OCC(=O)N[C@@H](CSCc3ccccc3)C(=O)O)c12` gave TAAR1 antagonist 15, TAAR1 agonist 60*, CHO parental Ca -17, GalR3 antagonist -7, OX1R antag-1 14, OX1R antag-2 -17, TAAR1 ag conf 84*, Ga16 ag counter 44*, TAAR1 desensitize 28 and Ga16 nonsel ant 14.
For Cc1oc(-c2ccccc2)nc1CS(=O)CC(=O)N1CCc2ccccc2C1 (configuration not stated) the results were TAAR1 antagonist -15, TAAR1 agonist 56*, CHO parental Ca -33, GalR3 antagonist 4, OX1R antag-1 10, OX1R antag-2 -41, TAAR1 ag conf 91*, Ga16 ag counter 0, TAAR1 desensitize 44 and Ga16 nonsel ant 2.
